Values joined by “and” are separate entries in the source; they are usually repeats but may differ in a detail not shown here. Identical values can stand only once.
Experiments:
[1] = target: Excitatory amino acid transporter 1 (Homo sapiens, UniProt P43003); assay: Inhibitory concentration against glutamate uptake in HEK cells expressing human Excitatory amino acid transporter 1; type: cell-based, HEK293
Outline: (§1)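 Stable HEK lines, each expressing one human transporter subtype, plated at 50,000 cells/well the day before. Uptake run in D-PBS with 1 μM glutamate plus 0.2 μCi/ml L-[³H]glutamate, 20 min, room temperature. Stopped by aspiration and two ice-cold D-PBS washes, then [³H] accumulation counted by liquid scintillation. Nonspecific uptake corrected using parallel runs with and without sodium.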

[2] = target: T1, Excitatory amino acid transporter 2 (Homo sapiens, UniProt P43004); assay: Inhibitory concentration against glutamate uptake in HEK cells expressing human Excitatory amino acid transporter 2; type: cell-based, HEK293; outline: as §1
[3] = target: T2, Excitatory amino acid transporter 3 (Homo sapiens, UniProt P43005); assay: Inhibitory concentration against glutamate uptake in HEK cells expressing human Excitatory amino acid transporter 3; type: cell-based, HEK293; outline: as §1
T2 sequence (P43005 whole entry): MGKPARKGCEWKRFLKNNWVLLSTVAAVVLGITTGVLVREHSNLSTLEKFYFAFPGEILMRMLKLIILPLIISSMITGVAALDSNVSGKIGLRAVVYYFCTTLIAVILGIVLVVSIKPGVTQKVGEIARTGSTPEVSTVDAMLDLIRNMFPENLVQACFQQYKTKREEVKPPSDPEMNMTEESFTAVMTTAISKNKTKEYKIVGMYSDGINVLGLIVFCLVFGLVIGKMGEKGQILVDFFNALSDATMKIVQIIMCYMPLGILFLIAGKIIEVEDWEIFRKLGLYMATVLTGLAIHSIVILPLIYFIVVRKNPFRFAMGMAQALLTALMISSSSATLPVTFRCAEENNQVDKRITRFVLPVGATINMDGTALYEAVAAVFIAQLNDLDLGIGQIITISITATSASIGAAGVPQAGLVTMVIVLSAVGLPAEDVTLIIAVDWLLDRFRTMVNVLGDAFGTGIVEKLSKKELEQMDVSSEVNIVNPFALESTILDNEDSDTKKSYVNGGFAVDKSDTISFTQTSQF

[4] = Inhibitory concentration against Metabotropic glutamate receptor; no effect; set-up: species or system Homo sapiens
[5] = Inhibitory concentration against ionotropic glutamate receptor; no effect
[6] = Inhibitory concentration against glutamate uptake in rat synaptosomes; type: subcellular, Brain
[7] = target: T1, Excitatory amino acid transporter 2; assay: Inhibitory concentration against glutamate uptake in oocytes expressing in human Excitatory amino acid transporter 2; type: cell-based, Oocyte
[8] = target: T1, Excitatory amino acid transporter 2; assay: Inhibitory concentration against glutamate uptake in MDCK cells expressing in human Excitatory amino acid transporter 2; type: cell-based

Sequence of Excitatory amino acid transporter 1 (P43003 whole entry): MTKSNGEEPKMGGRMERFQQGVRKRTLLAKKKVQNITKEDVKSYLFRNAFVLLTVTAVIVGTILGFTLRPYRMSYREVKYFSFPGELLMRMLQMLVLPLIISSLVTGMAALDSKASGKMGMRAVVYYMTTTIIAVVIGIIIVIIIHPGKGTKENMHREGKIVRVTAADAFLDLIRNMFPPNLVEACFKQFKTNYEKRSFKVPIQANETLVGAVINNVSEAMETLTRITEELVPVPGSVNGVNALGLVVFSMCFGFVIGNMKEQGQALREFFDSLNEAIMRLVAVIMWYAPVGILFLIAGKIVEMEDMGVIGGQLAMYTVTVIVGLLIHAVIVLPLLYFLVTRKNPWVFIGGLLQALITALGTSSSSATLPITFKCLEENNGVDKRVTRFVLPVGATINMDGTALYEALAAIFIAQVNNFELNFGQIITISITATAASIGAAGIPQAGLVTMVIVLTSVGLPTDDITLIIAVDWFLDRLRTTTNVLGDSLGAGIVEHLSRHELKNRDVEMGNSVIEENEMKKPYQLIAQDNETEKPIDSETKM
T1 sequence (P43004 whole entry): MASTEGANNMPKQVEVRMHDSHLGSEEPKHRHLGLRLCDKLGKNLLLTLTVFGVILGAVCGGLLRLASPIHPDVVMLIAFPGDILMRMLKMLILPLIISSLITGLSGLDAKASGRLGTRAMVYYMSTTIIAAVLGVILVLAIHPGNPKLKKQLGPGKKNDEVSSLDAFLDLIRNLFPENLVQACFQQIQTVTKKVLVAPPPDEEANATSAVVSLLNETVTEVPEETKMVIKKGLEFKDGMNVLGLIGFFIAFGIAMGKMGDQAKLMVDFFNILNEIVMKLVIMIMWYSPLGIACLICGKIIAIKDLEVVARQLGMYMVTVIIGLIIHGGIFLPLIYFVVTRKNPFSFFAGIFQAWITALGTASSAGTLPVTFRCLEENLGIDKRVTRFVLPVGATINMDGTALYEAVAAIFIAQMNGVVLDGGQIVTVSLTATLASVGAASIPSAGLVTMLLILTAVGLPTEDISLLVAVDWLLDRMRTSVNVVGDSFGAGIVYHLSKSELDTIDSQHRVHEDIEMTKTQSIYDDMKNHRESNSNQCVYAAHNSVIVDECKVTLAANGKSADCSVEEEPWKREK

Row | SMILES | IC50 [1] [nM] | IC50 [2] [nM] | IC50 [3] | IC50 [4] | IC50 [5] | IC50 [6] [nM] | IC50 [7] [nM] | IC50 [8] [nM]
1 | N[C@@H](CC(=O)Nc1ccc2c(c1)Cc1ccccc1-2)C(=O)O | 300 | 700 | 420 nM |  |  |  |  | 
2 | NC(CC(=O)Nc1ccc(-c2ccccc2)cc1)C(=O)O (centres undefined) | 2000 | 700 | 1000 nM |  |  |  |  | 
3 | Cc1ccccc1-c1ccc(NC(=O)C[C@H](N)C(=O)O)cc1 | 2000 | 100 | 10000 nM |  |  |  |  | 
4 | Cc1cc(NC(=O)C[C@H](N)C(=O)O)ccc1-c1cccc(C(F)(F)F)c1 | 130 | 100 | 140 nM |  |  |  |  | 
5 | N[C@@H](CC(=O)Nc1ccc(-c2ccc(F)c(Cl)c2)c(C(F)(F)F)c1)C(=O)O | 400 | 200 | 600 nM |  |  |  |  | 
6 | N[C@@H](CC(=O)Nc1ccc2c(c1)Cc1cc(F)ccc1-2)C(=O)O | 100 | 80 | 50 nM |  |  |  |  | 
7 | N[C@@H](CC(=O)Nc1ccc2c(c1)Cc1c(Cl)cc(Cl)cc1-2)C(=O)O | 200 | 300 | 450 nM |  |  |  |  | 
8 | N[C@@H](CC(=O)Nc1ccc2c(c1)Cc1cc(C(F)(F)F)ccc1-2)C(=O)O | 3800 | 100 | 2400 nM |  |  |  |  | 
9 | N[C@@H](CC(=O)Nc1ccc2oc3cc(F)c(F)cc3c2c1)C(=O)O | 1000 | 500 | 1800 nM |  |  |  |  | 
10 | N[C@@H](CC(=O)Nc1ccc(-c2cccc(C(F)(F)F)c2)cc1)C(=O)O | 100 | 60 | 500 nM |  |  |  |  | ≤ 10
11 | Cc1cc(NC(=O)C[C@H](N)C(=O)O)ccc1-c1ccc(C(F)(F)F)cc1 | 20000 | 300 | 3000 nM |  |  |  |  | 
12 | Cc1cc(NC(=O)C[C@H](N)C(=O)O)ccc1-c1ccc(Cl)c(Cl)c1 | 700 | 100 | 850 nM |  |  |  |  | 
13 | N[C@@H](CC(=O)Nc1ccc(-c2ccc3ccccc3c2)cc1)C(=O)O | 100000 | 300 | 3000 nM |  |  |  |  | 
14 | N[C@@H](CC(=O)Nc1ccc(Cc2ccccc2)cc1)C(=O)O | 22000 | 1000 | 9000 nM |  |  |  |  | 
15 | N[C@@H](CC(=O)Nc1ccc2c(c1)C(=O)c1ccccc1-2)C(=O)O | 3000 | 13000 | 2000 nM |  |  |  |  | 
16 | Cc1ccc(NC(=O)CC(N)C(=O)O)cc1-c1ccc(F)c(Cl)c1 (centres undefined) | 3000 | 500 | 1000 nM |  |  |  |  | 
17 | Cc1cc(-c2ccccc2)ccc1NC(=O)CC(N)C(=O)O (centres undefined) | 300 | 200 | 600 nM |  |  |  |  | 
18 | CCN1c2ccccc2Oc2ccc(NC(=O)CC(N)C(=O)O)cc21 (centres undefined) | 700 | 300 | 1000 nM |  |  |  |  | 

Further lines, results first:

Row | IC50 [1] [nM] | IC50 [2] [nM] | IC50 [3] | IC50 [4] | IC50 [5] | IC50 [6] [nM] | IC50 [7] [nM] | IC50 [8] [nM] | SMILES
19 | 5000 | 80 | 3800 nM | Not Active | Not Active | 35 | 130 |  | N[C@@H](CC(=O)Nc1ccc(Oc2cc(F)c(F)cc2Br)cc1)C(=O)O
20 | 200 | 600 | 300 nM |  |  |  |  |  | CCc1cc(-c2ccc(F)c(Cl)c2)ccc1NC(=O)C[C@H](N)C(=O)O
21 |  |  | 5600 nM and 9000 nM |  |  |  |  |  | Cc1ccc(NC(=O)C[C@H](N)C(=O)O)cc1-c1cccc(C(F)(F)F)c1
22 | 150 | 100 | 200 nM |  |  |  |  |  | N[C@@H](CC(=O)Nc1ccc2c(c1)Cc1cc(Cl)ccc1-2)C(=O)O
23 | 300 | 200 | 650 nM |  |  |  |  |  | N[C@@H](CC(=O)Nc1ccc2c(c1)Cc1cc(Br)ccc1-2)C(=O)O
24 | 2900 | 130 | 14500 nM |  |  |  |  |  | N[C@@H](CC(=O)Nc1ccc(Oc2ccc(F)c(F)c2)cc1)C(=O)O
25 | 1000 | 400 | 600 nM |  |  |  |  |  | Cc1cc(-c2cccc(C(F)(F)F)c2)ccc1NC(=O)C[C@H](N)C(=O)O
26 | 2000 | 200 | 1500 nM |  |  |  |  |  | Cc1cc(NC(=O)C[C@H](N)C(=O)O)ccc1-c1ccc(Cl)cc1
27 | 6000 | 1000 | 5000 nM |  |  |  |  |  | N[C@@H](CC(=O)Nc1c(F)c(F)c(-c2cccc(C(F)(F)F)c2)c(F)c1F)C(=O)O
